# Measurements published in PubChem BioAssay.
# Activity calls are given as the source filed them.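 How the source made its calls, unless noted: active means GFP response above 150% of the DMSO level; inconclusive means fewer than 70 events counted for a yeast strain; inactive means the rest.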
# What was measured:
# [1] = RPL19A-GFP modulators, yeast TOR pathway, confirmation, cell-based, S. cerevisiae, flow cytometry, cherry picks, mother/daughter gates (AID 2270;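 active means GFP response below 50% of the DMSO control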); conditions: S. cerevisiae RPL19A-GFP strain, 3 h, at 10 µM, stronger effect = lower value, 100 = same GFP as DMSO wells
# [2] = LAP4-GFP expression modulators in yeast, confirmation, cell-based, cherry picks, flow cytometry, mother/daughter gates (AID 2271;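 active means GFP response above 150% of the DMSO control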;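 further: ratio of sample to DMSO plate mean so 100% equals DMSO level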); conditions: S. cerevisiae LAP4-GFP strain, 3 h, at 10 µM, stronger effect = higher value, 100 means same as DMSO control
# Outline: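 Test system: GFP-fusion yeast strain / Amount: 0.2 OD600 cells / Buffer or medium: SC medium / Dosing: 10 µM single dose / Incubation: compound exposure 3 h at 30 °C, end-over-end rotation / Detection: HT flow cytometry, GFP fluorescence channel / Evaluation: median GFP fluorescence as percent of plate-mean DMSO wells / Control set: DMSO-only negative wells, rapamycin 400 ng/mL positive wells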
# [3] = modulators of MEP2-GFP levels in yeast, confirmation, S. cerevisiae, flow cytometry GFP, cherry picks (AID 2272;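 active means GFP response above 150% of the DMSO control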;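 further: ratio of well signal to plate DMSO mean so 100% equals DMSO level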); conditions: S. cerevisiae MEP2-GFP strain, 3 h, at 10 µM, stronger effect = higher value
# [4] = AGP1-GFP expression modulators, hit retest, confirmation, cell-based, flow cytometry, S. cerevisiae, cherry picks (AID 2273);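 further: median GFP channel fluorescence over the whole cell population gate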; conditions: S. cerevisiae AGP1-GFP strain, 3 h, at 10 µM
# [5] = modulators of CIT2-GFP expression in yeast, confirmation, S. cerevisiae, GFP fusion, cherry picks, mother/daughter gates (AID 2274); conditions: S. cerevisiae CIT2-GFP strain, flow cytometry, 3 h, at 10 µM, stronger effect = higher value
# [6] = measured here: daughter cell gate
# [7] = measured here: mother cell gate
# [8] = measured here: daughter cell gate response
# [9] = measured here: mother cell gate response
SMILES,GFP response vs DMSO [1],"GFP response vs DMSO [1, 6] [%]","GFP response vs DMSO [1, 7] [%]",GFP response relative to DMSO [2],"GFP response relative to DMSO [2, 8] [%]","GFP response relative to DMSO [2, 9] [%]",GFP response vs DMSO [3],"GFP response, % of DMSO [4]","GFP response, % of DMSO [5]","GFP response, % of DMSO [5, 6] [%]","GFP response, % of DMSO [5, 7] [%]"
Cc1ccc(C(=O)O)cc1N1C(=O)c2cccc3cc(Br)cc(c23)C1=O,101% (inactive),98.6,100,102% (inactive),99.1,105,103% (inactive),101% (inactive),97.3% (inactive),97.4,98.1
COc1ccc(Sc2ncnc3onc(C)c23)cc1,96.7% (inactive),96.1,95.4,118% (inactive),113,120,103% (inactive),99.1% (inactive),95.8% (inactive),99.3,96
O=C(NCCCSc1ccccc1)c1cc(Cl)ccc1O,100% (inactive),98,102,108% (inactive),104,110,104% (inactive),90.5% (inactive),96.4% (inactive),96.4,94.5
CC(=O)Nc1ccc(NC(=O)c2nc(S(=O)(=O)Cc3cccc(C)c3)ncc2Cl)cc1,102% (inactive),99.5,103,93.8% (inactive),97.2,95.2,100% (inactive),97.4% (inactive),104% (inactive),103,105
Cc1nnc(NC(=O)c2csc3c2CCC(C)C3)s1 (stereo not drawn),91.5% (inactive),87.2,93.3,117% (inactive),110,124,93.5% (inactive),93% (inactive),78.2% (inactive),76.8,77.3
COc1cccc(-c2nnc(NC(=O)c3ccc(S(=O)(=O)N4CC(C)OC(C)C4)cc3)o2)c1 (stereo not drawn),103% (inactive),103,102,95.7% (inactive),94.2,96.2,109% (inactive),100% (inactive),100% (inactive),97.4,99.3
COc1ccc(C(=O)Nc2c(N)nc[nH]c2=O)cc1,102% (inactive),99.3,99,97% (inactive),97.5,97.3,105% (inactive),103% (inactive),105% (inactive),103,102
N=C1S/C(=C\c2ccco2)C(=O)N1c1nccs1,109% (inactive),108,100,168% (active),145,168,112% (inactive),95.7% (inactive),108% (inactive),108,103
O=C1C2C3C=CC(C4CC34)C2C(=O)N1/N=C/c1ccc([N+](=O)[O-])o1 (stereo not drawn),101% (inactive),105,95.8,129% (inactive),122,120,106% (inactive),101% (inactive),107% (inactive),112,100
Cc1cc(/C=C2/SC(=S)N(c3cccc(Cl)c3)C2=O)c(C)n1-c1cccnc1,107% (inactive),106,108,133% (inactive),125,136,135% (inactive),110% (inactive),118% (inactive),117,117
O=C(Oc1c(Cl)cc(Cl)c2cccnc12)c1ccco1,103% (inactive),89.2,100,196% (active),148,199,128% (inactive),95.9% (inactive),95.9% (inactive),86.6,93.2
COc1ccccc1NC(=O)c1ccc(N)cc1,98% (inactive),98,98.1,100% (inactive),102,100,99.5% (inactive),98.7% (inactive),102% (inactive),104,101
Cc1cccn2c(=O)c(/C=C(\C#N)C(=O)NCc3ccco3)c(N3CCCCCC3)nc12,97% (inactive),97.3,97.2,96.2% (inactive),95.6,98.3,97.8% (inactive),95.4% (inactive),90% (inactive),89.9,86.9
Cc1ccc(C)c(-c2nnc(NC(=O)c3ccc([N+](=O)[O-])o3)o2)c1,101% (inactive),95.7,101,115% (inactive),114,116,107% (inactive),91.6% (inactive),90.1% (inactive),90.2,87
COC(=O)C1=C(C)NC(C)=C(C(=O)OC)C1c1ccc(OC(=O)c2oc3ccccc3c2C)c(OC)c1,98.8% (inactive),98.1,98.8,90% (inactive),90.4,89.9,98.8% (inactive),103% (inactive),103% (inactive),102,104
CCc1ccc2c(c1)C1(NN=C(c3cccc4ccccc34)S1)C(=O)N2 (stereo not drawn),96% (inactive),96.7,93.1,111% (inactive),105,114,97.2% (inactive),102% (inactive),93.1% (inactive),99.3,88.2
COc1ccc(/C=N/Nc2nc(-c3cccnc3)nc3ccccc23)c(OC)c1,98% (inactive),97.6,98.2,96.7% (inactive),94.4,98.3,111% (inactive),96.8% (inactive),108% (inactive),112,107

SMILES,GFP response vs DMSO [1],"GFP response vs DMSO [1, 6] [%]","GFP response vs DMSO [1, 7] [%]",GFP response relative to DMSO [2],"GFP response relative to DMSO [2, 8] [%]","GFP response relative to DMSO [2, 9] [%]",GFP response vs DMSO [3],"GFP response, % of DMSO [4]","GFP response, % of DMSO [5]","GFP response, % of DMSO [5, 6] [%]","GFP response, % of DMSO [5, 7] [%]"
CCCn1c(=O)c(C(=O)Nc2ccccc2C(=O)OCC)c(O)c2ccccc21,95.1% (inactive),96.7,95.2,95.3% (inactive),94.4,97.4,108% (inactive),110% (inactive),100% (inactive),103,100
Oc1ccc(-c2csc(-c3ccccc3)n2)cc1O,97% (inactive),93.2,96.5,124% (inactive),120,129,101% (inactive),96% (inactive),93.4% (inactive),93.7,90.8
O=C(O)C1CCC(NSc2ccccc2[N+](=O)[O-])CC1 (stereo not drawn),98.2% (inactive),95.9,95.2,145% (inactive),133,157,96.8% (inactive),101% (inactive),97.3% (inactive),99.2,94.4
O=[N+]([O-])c1ncccc1OCc1ccc(-c2ccccc2)cc1,101% (inactive),99.6,98.8,135% (inactive),138,131,160% (inactive),104% (inactive),123% (inactive),126,114
Cc1ccc(C2CC(c3cccs3)=NN2S(=O)(=O)c2ccc(C)cc2)cc1 (stereo not drawn),101% (inactive),100,102,98.2% (inactive),97.5,97.3,109% (inactive),99% (inactive),98.8% (inactive),97.4,98.1
CN(C)c1ccc(/C=C/c2cc[n+](C)cc2)cc1,111% (inactive),109,109,160% (active),168,159,215% (active),109% (inactive),149% (inactive),129,134
COc1cccc(C(=O)Nc2ccc(NC(=O)c3cc4ccccc4o3)c(OC)c2)c1,100% (inactive),98.1,103,89% (inactive),92.5,89,102% (inactive),95% (inactive),108% (inactive),105,111
CCCc1[nH]nc2c1C(c1ccc(OC)c(Cn3nnc4ccccc43)c1)C(C#N)=C(N)O2 (stereo not drawn),98% (inactive),98.6,98.2,104% (inactive),102,103,100% (inactive),103% (inactive),99.7% (inactive),99.1,99.7
COC(CNC(=O)c1ccc2c3c(onc13)-c1ccccc1C2=O)OC,99.9% (inactive),103,95.8,188% (active),170,189,120% (inactive),86% (inactive),91.3% (inactive),98.1,83.7
O=C1c2ccsc2SCCN1Cc1c(F)cccc1Cl,92.8% (inactive),90.7,93.9,112% (inactive),110,113,96.8% (inactive),99% (inactive),98.8% (inactive),99.2,98.1
CC(C)Cn1c(=O)c(C(=O)Nc2ccncc2)c(O)c2ccccc21,94.7% (inactive),101,85,160% (active),122,155,117% (inactive),88.7% (inactive),97.8% (inactive),99.7,90.2
CCCc1[nH]nc2c1C(c1ccc(OC)c(Cn3nc(C)c(Br)c3C)c1)C(C#N)=C(N)O2 (stereo not drawn),95% (inactive),94.2,96.2,97.7% (inactive),97.9,98.5,99.5% (inactive),99.3% (inactive),97.8% (inactive),98.3,95.6
N/C(Cc1ccc(Cl)cc1Cl)=N\OC(=O)c1ccccc1,99.2% (inactive),86.3,89.4,222% (active),145,213,125% (inactive),105% (inactive),181% (active),117,157
O=[N+]([O-])c1ccc(N2N=C(c3ccco3)CC2c2ccccc2)cc1 (stereo not drawn),104% (inactive),104,97.7,107% (inactive),104,108,131% (inactive),99.8% (inactive),105% (inactive),105,103
CS(=O)(=O)N1N=C(c2ccco2)CC1c1ccccc1 (stereo not drawn),100% (inactive),101,99.9,102% (inactive),102,100,99% (inactive),105% (inactive),106% (inactive),105,103
O=C(N/N=C/c1ccccc1Cl)c1ccc(F)cc1,98.2% (inactive),98.1,97.2,111% (inactive),104,112,96.8% (inactive),102% (inactive),105% (inactive),103,103
